Results from ChEMBL document CHEMBL3526053, “Species-dependent uptake of glycylsarcosine but not oseltamivir in Pichia pastoris expressing the rat, mouse, and human intestinal peptide transporter PEPT1” (Drug Metab Dispos, 2012).

Columns and labels:
Assay type in all cases: ADME
[1] = biological target: T1, Solute carrier family 15 member 1 (Rattus norvegicus, UniProt P51574); experiment: Drug uptake in Pichia pastoris GS115 expressing rat recombinant PEPT1 at 5 uM after 30s by dual-channel liquid scintillation counting analysis in presence of cephalothin relative to control; settings: 0.5 min
T1 sequence (P51574 whole entry): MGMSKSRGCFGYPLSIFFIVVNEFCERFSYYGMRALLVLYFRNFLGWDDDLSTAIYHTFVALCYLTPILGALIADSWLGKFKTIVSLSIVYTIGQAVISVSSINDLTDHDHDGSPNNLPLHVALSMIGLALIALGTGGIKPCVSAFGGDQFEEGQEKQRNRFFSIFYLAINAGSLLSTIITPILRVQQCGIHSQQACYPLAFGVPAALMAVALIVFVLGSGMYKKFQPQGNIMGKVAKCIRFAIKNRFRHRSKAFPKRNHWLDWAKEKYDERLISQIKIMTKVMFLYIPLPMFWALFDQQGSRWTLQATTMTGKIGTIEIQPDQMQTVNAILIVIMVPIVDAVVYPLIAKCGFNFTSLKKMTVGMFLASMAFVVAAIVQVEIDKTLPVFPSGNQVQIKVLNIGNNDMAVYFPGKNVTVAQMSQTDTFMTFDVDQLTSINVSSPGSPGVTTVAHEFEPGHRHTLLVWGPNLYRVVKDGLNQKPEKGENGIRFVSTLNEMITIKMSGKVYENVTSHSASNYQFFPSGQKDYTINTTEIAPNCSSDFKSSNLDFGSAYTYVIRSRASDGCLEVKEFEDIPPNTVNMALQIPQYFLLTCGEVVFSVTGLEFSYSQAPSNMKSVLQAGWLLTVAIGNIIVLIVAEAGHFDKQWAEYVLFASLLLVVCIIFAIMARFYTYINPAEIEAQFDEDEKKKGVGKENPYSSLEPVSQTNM
Summary of the method: (§1)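 Rat PEPT1 (pPIC3.5K-rPept1) in GS115 His+Mut+ transformant, methanol-induced 20-24 hr in BMMY at 30°C, washed into 100 mM potassium phosphate pH 6.5. [3H]GlySar final 5.0 µM with inhibitor at 10 mM, 30 sec at 24°C. Counts taken by liquid scintillation after 24 hr standing. Values are vector-subtracted and given as % of buffer control. Mean ± SE, n=3.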

[2] = biological target: T2, Solute carrier family 15 member 1 (Mus musculus, UniProt Q9JIP7); experiment: Drug uptake in Pichia pastoris GS115 expressing mouse recombinant PEPT1 at 5 uM after 30s by dual-channel liquid scintillation counting analysis in presence of cefadroxil relative to control; settings: 0.5 min
T2 sequence (Q9JIP7 whole entry): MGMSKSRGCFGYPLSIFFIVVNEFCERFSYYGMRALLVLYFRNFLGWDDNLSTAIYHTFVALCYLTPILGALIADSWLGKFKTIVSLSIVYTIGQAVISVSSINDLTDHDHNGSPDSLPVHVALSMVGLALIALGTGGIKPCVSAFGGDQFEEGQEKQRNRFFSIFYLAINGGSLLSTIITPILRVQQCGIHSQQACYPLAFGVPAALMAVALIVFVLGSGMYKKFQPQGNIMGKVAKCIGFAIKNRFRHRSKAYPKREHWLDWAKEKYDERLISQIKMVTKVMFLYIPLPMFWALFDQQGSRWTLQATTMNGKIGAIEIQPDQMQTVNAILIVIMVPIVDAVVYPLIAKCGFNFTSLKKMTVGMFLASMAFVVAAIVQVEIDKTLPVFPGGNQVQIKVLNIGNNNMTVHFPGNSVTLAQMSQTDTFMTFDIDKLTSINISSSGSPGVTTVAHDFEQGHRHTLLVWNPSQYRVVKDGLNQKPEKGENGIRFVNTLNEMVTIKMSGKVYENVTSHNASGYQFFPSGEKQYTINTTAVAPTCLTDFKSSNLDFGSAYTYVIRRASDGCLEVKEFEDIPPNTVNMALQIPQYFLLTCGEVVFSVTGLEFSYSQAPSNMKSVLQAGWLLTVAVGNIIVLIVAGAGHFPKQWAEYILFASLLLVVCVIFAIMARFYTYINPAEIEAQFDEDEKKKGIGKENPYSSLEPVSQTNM
Summary of the method: (§2)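 [3H]GlySar 5.0 µM final, 30-s uptake at 24°C in 100 mM potassium phosphate pH 6.5, with or without a potential inhibitor at 10 mM. Cells are methanol-induced transformants. Values are vector-subtracted and expressed as percent of buffer control. Mean ± SE (n=3). ANOVA with Dunnett's test.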

[3] = biological target: T3, Solute carrier family 15 member 1 (Homo sapiens, UniProt P46059); experiment: Drug uptake in Pichia pastoris GS115 expressing human recombinant PEPT1 at 5 uM after 30s by dual-channel liquid scintillation counting analysis in presence of SITS relative to control; settings: 0.5 min; summary of the method: as §2
T3 sequence (P46059 whole entry): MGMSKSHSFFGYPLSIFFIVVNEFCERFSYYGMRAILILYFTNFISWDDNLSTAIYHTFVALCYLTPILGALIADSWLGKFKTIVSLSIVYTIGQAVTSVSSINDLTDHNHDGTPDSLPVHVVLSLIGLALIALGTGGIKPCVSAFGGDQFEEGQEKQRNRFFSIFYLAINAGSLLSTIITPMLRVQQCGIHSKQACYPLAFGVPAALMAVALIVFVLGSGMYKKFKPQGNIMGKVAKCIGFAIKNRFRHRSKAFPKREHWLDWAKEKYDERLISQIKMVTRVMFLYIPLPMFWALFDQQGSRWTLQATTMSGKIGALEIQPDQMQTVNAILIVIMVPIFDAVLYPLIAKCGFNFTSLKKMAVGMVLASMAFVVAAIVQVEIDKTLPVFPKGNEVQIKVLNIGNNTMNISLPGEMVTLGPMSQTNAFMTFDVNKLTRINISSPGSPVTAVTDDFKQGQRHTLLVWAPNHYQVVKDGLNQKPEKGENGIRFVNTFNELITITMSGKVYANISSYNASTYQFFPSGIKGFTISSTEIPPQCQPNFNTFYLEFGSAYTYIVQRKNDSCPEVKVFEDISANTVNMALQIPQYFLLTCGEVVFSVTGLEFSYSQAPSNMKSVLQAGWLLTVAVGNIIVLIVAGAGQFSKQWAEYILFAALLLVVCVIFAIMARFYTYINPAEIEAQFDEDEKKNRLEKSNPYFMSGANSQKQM

[4] = biological target: T1, Solute carrier family 15 member 1; experiment: Drug uptake in Pichia pastoris GS115 expressing rat recombinant PEPT1 at 5 uM after 30s by dual-channel liquid scintillation counting analysis in presence of cefazolin relative to control; settings: 0.5 min; summary of the method: as §1
[5] = biological target: T2, Solute carrier family 15 member 1; experiment: Drug uptake in Pichia pastoris GS115 expressing mouse recombinant PEPT1 at 5 uM after 30s by dual-channel liquid scintillation counting analysis in presence of glycine relative to control; settings: in vivo, 0.5 min; summary of the method: as §2
[6] = biological target: T3, Solute carrier family 15 member 1; experiment: Drug uptake in Pichia pastoris GS115 expressing human recombinant PEPT1 at 5 uM after 30s by dual-channel liquid scintillation counting analysis relative to control; settings: 0.5 min; summary of the method: as §2
[7] = biological target: T1, Solute carrier family 15 member 1; experiment: Drug uptake in Pichia pastoris GS115 expressing rat recombinant PEPT1 at 5 uM after 30s by dual-channel liquid scintillation counting analysis in presence of GlyPro relative to control; settings: in vivo, 0.5 min; summary of the method: as §2

## [3H]C(C(=O)O)N(C)C(=O)CN (configuration not stated)
[1]
  Drug uptake: 119%
[2]
  Drug uptake: 16.7%
[3]
  Drug uptake: 127%
[4]
  Drug uptake: 93.7%
[5]
  Drug uptake: 104%
[6]
  Drug uptake: 100%
[7]
  Drug uptake: 0.6%
